In ChEMBL document CHEMBL1125626, “Synthesis and structure-activity relationship of new cephalosporins with amino heterocycles at C-7. Dependence of the antibacterial spectrum and beta-lactamase stability on the pKa of the C-7 heterocycle” (1991):
≈ marks a conversion by molar mass, not a printed value.

What was measured:
Serratia marcescens = assay: Minimum inhibitory concentration against Serratia marcescens A16 (inoculum, 10e5 cfu per spot); assay type: functional
How it was run: (§1)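 MIC in µg/mL, determined in Jewell and Permain growth medium with spot inoculation at 10^5 cfu per spot.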

Escherichia coli [1] = assay: Minimum inhibitory concentration against Escherichia coli X4 (inoculum, 10e4 cfu per spot)
Klebsiella aerogenes [2] = assay: Minimum inhibitory concentration against Klebsiella aerogenes X5L (inoculum, 10e4 cfu per spot); assay type: functional
How it was run: (§2)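 MIC in µg/mL, determined in Jewell and Permain growth medium with spot inoculation at 10^4 cfu per spot. P99 is described as a constitutive type I lactamase producer.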

Klebsiella pneumoniae = assay: Minimum inhibitory concentration against Klebsiella pneumoniae A24 (inoculum, 10e5 cfu per spot); assay type: functional; how it was run: as §1
Escherichia coli [3] = assay: Minimum inhibitory concentration against Escherichia coli TEM X3 (inoculum, 10e4 cfu per spot)(TEM I type lactamase producer)
Enterobacter cloacae [4] = assay: Minimum inhibitory concentration against Enterobacter cloacae A13 (inoculum, 10e5 cfu per spot); assay type: functional; how it was run: as §1
Escherichia coli [5] = assay: Minimum inhibitory concentration against Escherichia coli DC2 (inoculum, 10e4 cfu per spot); assay type: functional; how it was run: as §2
Enterobacter cloacae [6] = assay: Minimum inhibitory concentration against Enterobacter cloacae P99 (inoculum, 10e4 cfu per spot)(type I lactamase producer); assay type: functional; how it was run: as §2
Escherichia coli [7] = assay: Minimum inhibitory concentration against Escherichia coli DCO (inoculum, 10e4 cfu per spot); assay type: functional; how it was run: as §2
Proteus vulgaris = assay: Minimum inhibitory concentration against Proteus vulgaris Pv9 (inoculum, 10e5 cfu per spot)
Enterobacter cloacae [8] = assay: Minimum inhibitory concentration against Enterobacter cloacae P99 (inoculum, 10e4 cfu per spot); assay type: functional; how it was run: as §2
Klebsiella aerogenes [9] = assay: Minimum inhibitory concentration against Klebsiella aerogenes X6 (inoculum, 10e4 cfu per spot); assay type: functional; how it was run: as §2
Staphylococcus aureus [10] = assay: Minimum inhibitory concentration against Staphylococcus aureus A4 (inoculum, 10e5 cfu per spot); assay type: functional; how it was run: as §1
Pseudomonas aeruginosa = assay: Minimum inhibitory concentration against Pseudomonas aeruginosa A21 (inoculum, 10e5 cfu per spot); assay type: functional; how it was run: as §1
Proteus mirabilis = assay: Minimum inhibitory concentration against Proteus mirabilis A18 (inoculum, 10e5 cfu per spot); assay type: functional; how it was run: as §1
Escherichia coli [11] = assay: Minimum inhibitory concentration against Escherichia coli A8 (inoculum, 10e5 cfu per spot); assay type: functional; how it was run: as §1
Staphylococcus aureus [12] = assay: Minimum inhibitory concentration against Staphylococcus aureus A6 (inoculum, 10e5 cfu per spot); assay type: functional; how it was run: as §1
Streptococcus pyogenes = assay: Minimum inhibitory concentration against Streptococcus pyogenes (inoculum, 10e5 cfu per spot) A1; assay type: functional; how it was run: as §1

Row | Structure (SMILES) | MIC (Serratia marcescens) | MIC (Escherichia coli [1]) | MIC (Klebsiella aerogenes [2]) | MIC (Klebsiella pneumoniae) | MIC (Escherichia coli [3]) | MIC (Enterobacter cloacae [4]) | MIC (Escherichia coli [5]) | MIC (Enterobacter cloacae [6]) | MIC (Escherichia coli [7]) | MIC (Proteus vulgaris) | MIC (Enterobacter cloacae [8]) | MIC (Klebsiella aerogenes [9]) | MIC (Staphylococcus aureus [10]) | MIC (Pseudomonas aeruginosa) | MIC (Proteus mirabilis) | MIC (Escherichia coli [11]) | MIC (Staphylococcus aureus [12]) | MIC (Streptococcus pyogenes)
1 | CC1=C(C(=O)OC(c2ccccc2)c2ccccc2)N2C(=O)[C@@H](NC3=NC(C)C(C)N3)C2SC1 (some centres undefined) | > 256 µg/mL | 4 µg/mL (≈ 8.39 µM) | 32 µg/mL (≈ 67.1 µM) | 16 µg/mL (≈ 33.6 µM) | 4 µg/mL (≈ 8.39 µM) | 32 µg/mL (≈ 67.1 µM) | 4 µg/mL (≈ 8.39 µM) | 4 µg/mL (≈ 8.39 µM) | 4 µg/mL (≈ 8.39 µM) | > 256 µg/mL | 4 µg/mL (≈ 8.39 µM) | 16 µg/mL (≈ 33.6 µM) | > 256 µg/mL | > 256 µg/mL | > 256 µg/mL | 32 µg/mL (≈ 67.1 µM) | > 256 µg/mL | > 256 µg/mL
2 | CC(=O)OCC1=C(C(=O)OC(C)(C)C)N2C(=O)[C@@H](Nc3nc4cc[nH]cc-4n3)C2SC1 (some centres undefined) | > 256 µg/mL | 2 µg/mL (≈ 4.49 µM) | > 256 µg/mL | 32 µg/mL (≈ 71.8 µM) | 32 µg/mL (≈ 71.8 µM) | 32 µg/mL (≈ 71.8 µM) | 0.5 µg/mL (≈ 1.12 µM) | > 256 µg/mL | 4 µg/mL (≈ 8.98 µM) | > 256 µg/mL | 2 µg/mL (≈ 4.49 µM) | 8 µg/mL (≈ 18 µM) | 256 µg/mL (≈ 575 µM) | > 256 µg/mL | 16 µg/mL (≈ 35.9 µM) | 8 µg/mL (≈ 18 µM) | 256 µg/mL (≈ 575 µM) | 8 µg/mL (≈ 18 µM)
3 | CC1=C(C(=O)OC(c2ccccc2)c2ccccc2)N2C(=O)[C@@H](NC3=NC(c4ccc(O)c(O)c4)CN3)C2SC1 (some centres undefined) | > 256 µg/mL | 2 µg/mL (≈ 3.59 µM) | 8 µg/mL (≈ 14.4 µM) | > 256 µg/mL | 2 µg/mL (≈ 3.59 µM) | > 256 µg/mL | 2 µg/mL (≈ 3.59 µM) | 4 µg/mL (≈ 7.19 µM) | 4 µg/mL (≈ 7.19 µM) | > 256 µg/mL | 2 µg/mL (≈ 3.59 µM) | 4 µg/mL (≈ 7.19 µM) | > 256 µg/mL | > 256 µg/mL | > 256 µg/mL | 4 µg/mL (≈ 7.19 µM) | > 256 µg/mL | > 256 µg/mL
4 | CC(=O)OCC1=C(C(=O)OC(C)(C)C)N2C(=O)[C@@H](Nc3nc4cc(N)ccc4[nH]3)C2SC1 (some centres undefined) | 256 µg/mL (≈ 557 µM) | 0.06 µg/mL (≈ 0.131 µM) | 8 µg/mL (≈ 17.4 µM) | 0.5 µg/mL (≈ 1.09 µM) | 1 µg/mL (≈ 2.18 µM) | 256 µg/mL (≈ 557 µM) | 0.03 µg/mL (≈ 0.0653 µM) | 32 µg/mL (≈ 69.6 µM) | 0.06 µg/mL (≈ 0.131 µM) | 128 µg/mL (≈ 279 µM) | 0.06 µg/mL (≈ 0.131 µM) | 0.12 µg/mL (≈ 0.261 µM) | 32 µg/mL (≈ 69.6 µM) | > 256 µg/mL | 32 µg/mL (≈ 69.6 µM) | 0.25 µg/mL (≈ 0.544 µM) | 2 µg/mL (≈ 4.35 µM) | 1 µg/mL (≈ 2.18 µM)

More lines, in order of falling MIC (Serratia marcescens), values ahead:

Row | MIC (Serratia marcescens) | MIC (Escherichia coli [1]) | MIC (Klebsiella aerogenes [2]) | MIC (Klebsiella pneumoniae) | MIC (Escherichia coli [3]) | MIC (Enterobacter cloacae [4]) | MIC (Escherichia coli [5]) | MIC (Enterobacter cloacae [6]) | MIC (Escherichia coli [7]) | MIC (Proteus vulgaris) | MIC (Enterobacter cloacae [8]) | MIC (Klebsiella aerogenes [9]) | MIC (Staphylococcus aureus [10]) | MIC (Pseudomonas aeruginosa) | MIC (Proteus mirabilis) | MIC (Escherichia coli [11]) | MIC (Staphylococcus aureus [12]) | MIC (Streptococcus pyogenes) | Structure (SMILES)
5 | 256 µg/mL (≈ 505 µM) | 32 µg/mL (≈ 63.2 µM) | 64 µg/mL (≈ 126 µM) | 64 µg/mL (≈ 126 µM) | 32 µg/mL (≈ 63.2 µM) | 64 µg/mL (≈ 126 µM) | 2 µg/mL (≈ 3.95 µM) | 64 µg/mL (≈ 126 µM) | 32 µg/mL (≈ 63.2 µM) | > 256 µg/mL | 32 µg/mL (≈ 63.2 µM) | 64 µg/mL (≈ 126 µM) | > 256 µg/mL | > 256 µg/mL | 256 µg/mL (≈ 505 µM) | 32 µg/mL (≈ 63.2 µM) | > 256 µg/mL | 32 µg/mL (≈ 63.2 µM) | CC(=O)OCC1=C(C(=O)OC(c2ccccc2)c2ccccc2)N2C(=O)[C@@H](NC3=NCCN3)C2SC1 (some centres undefined)
6 | 64 µg/mL (≈ 105 µM) | 0.5 µg/mL (≈ 0.819 µM) | 128 µg/mL (≈ 210 µM) | 0.5 µg/mL (≈ 0.819 µM) | 4 µg/mL (≈ 6.55 µM) | > 128 µg/mL | 0.016 µg/mL (≈ 0.0262 µM) | 64 µg/mL (≈ 105 µM) | 0.5 µg/mL (≈ 0.819 µM) | 8 µg/mL (≈ 13.1 µM) | 0.5 µg/mL (≈ 0.819 µM) | 2 µg/mL (≈ 3.27 µM) | 128 µg/mL (≈ 210 µM) | > 128 µg/mL | 0.25 µg/mL (≈ 0.409 µM) | 0.5 µg/mL (≈ 0.819 µM) | 4 µg/mL (≈ 6.55 µM) | 0.5 µg/mL (≈ 0.819 µM) | Cn1nnnc1SCC1=C(C(=O)OC(c2ccccc2)c2ccccc2)N2C(=O)[C@@H](Nc3nc4ccccc4[nH]3)C2SC1 (some centres undefined)
7 | 64 µg/mL (≈ 137 µM) | 4 µg/mL (≈ 8.54 µM) | 16 µg/mL (≈ 34.1 µM) | 4 µg/mL (≈ 8.54 µM) | 8 µg/mL (≈ 17.1 µM) | 64 µg/mL (≈ 137 µM) | 1 µg/mL (≈ 2.13 µM) | 16 µg/mL (≈ 34.1 µM) | 8 µg/mL (≈ 17.1 µM) | 64 µg/mL (≈ 137 µM) | 8 µg/mL (≈ 17.1 µM) | 8 µg/mL (≈ 17.1 µM) | > 256 µg/mL | > 256 µg/mL | > 256 µg/mL | 4 µg/mL (≈ 8.54 µM) | > 256 µg/mL | 16 µg/mL (≈ 34.1 µM) | Cc1nnc(SCC2=C(C(=O)OC(C)(C)C)N3C(=O)[C@@H](NC4=NCCN4)C3SC2)s1 (some centres undefined)
8 | 64 µg/mL (≈ 108 µM) | 0.25 µg/mL (≈ 0.421 µM) | 128 µg/mL (≈ 216 µM) | 0.5 µg/mL (≈ 0.842 µM) | 4 µg/mL (≈ 6.74 µM) | > 256 µg/mL | < 0.03 µg/mL | 256 µg/mL (≈ 431 µM) | 0.5 µg/mL (≈ 0.842 µM) | > 256 µg/mL | 1 µg/mL (≈ 1.68 µM) | 0.5 µg/mL (≈ 0.842 µM) | 256 µg/mL (≈ 431 µM) | > 256 µg/mL | 64 µg/mL (≈ 108 µM) | 0.5 µg/mL (≈ 0.842 µM) | 1 µg/mL (≈ 1.68 µM) | 0.5 µg/mL (≈ 0.842 µM) | CC(=O)OCC1=C(C(=O)OC(c2ccccc2)c2ccccc2)N2C(=O)[C@@H](Nc3nc4cc(CC#N)ccc4[nH]3)C2SC1 (some centres undefined)
